For series [1], the species on record is Homo sapiens. Put plainly: Selectivity index, ratio IC50 for human CYP11B1 to IC50 for human CYP11B2. In outline: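 Ratio of human CYP11B1 IC50 to human CYP11B2 IC50; each IC50 calculated from n ≥ 2 determinations.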
Series [2] is described as follows: Intrinsic clearance in Sprague-Dawley rat liver microsomes by LC/MS method. The series is classed as ADME. The settings on record: read-out: CLH. Background: Microsomes from liver hold many membrane-bound enzymes, among them those of drug oxidation.
Series [3] in a line: Oral bioavailability in Sprague-Dawley rat at 2 mg/kg administered through gavage. The series is classed as ADME, organism-based. The note with it: in vivo.
Series [4] deals with Plasma. Description: Plasma protein binding in rhesus monkey. The format is ADME, cell-free, Macaca mulatta.
Series [5] is described as follows: Intrinsic clearance in rhesus monkey liver microsomes by LC/MS method. The series is classed as ADME, Macaca mulatta.
Series [6] can be described thus: Oral bioavailability in rhesus monkey at 2 mg/kg administered through gavage. The series is classed as ADME, organism-based, Macaca mulatta. The settings on record: in vivo.
Series [7] has as its system Rhesus monkey. Put plainly: Dose normalized AUC in rhesus monkey at 2 mg/kg administered through gavage. The note with it: in vivo, po. The series is classed as ADME, organism-based, Macaca mulatta.
Series [8] can be described thus: Half life in rhesus monkey at 2 mg/kg administered through gavage. The note with it: in vivo, po. The format is ADME, organism-based, Macaca mulatta.
The nature of series [9]: Inhibition of rhesus monkey CYP11B2 expressed in V79 cells assessed as aldosterone level after 3 hrs by HTRF assay in presence of 125 nM 11-deoxycorticosterone. The format is cell-based. The note with it: Macaca mulatta, V79, 3 h. A general note: Time-resolved FRET reads energy transfer from a long-lived donor to a nearby acceptor.
In series [10] the target is T1, Cytochrome P450 11B2, mitochondrial (Rattus norvegicus, UniProt P30099).
T1 sequence (P30099 whole entry): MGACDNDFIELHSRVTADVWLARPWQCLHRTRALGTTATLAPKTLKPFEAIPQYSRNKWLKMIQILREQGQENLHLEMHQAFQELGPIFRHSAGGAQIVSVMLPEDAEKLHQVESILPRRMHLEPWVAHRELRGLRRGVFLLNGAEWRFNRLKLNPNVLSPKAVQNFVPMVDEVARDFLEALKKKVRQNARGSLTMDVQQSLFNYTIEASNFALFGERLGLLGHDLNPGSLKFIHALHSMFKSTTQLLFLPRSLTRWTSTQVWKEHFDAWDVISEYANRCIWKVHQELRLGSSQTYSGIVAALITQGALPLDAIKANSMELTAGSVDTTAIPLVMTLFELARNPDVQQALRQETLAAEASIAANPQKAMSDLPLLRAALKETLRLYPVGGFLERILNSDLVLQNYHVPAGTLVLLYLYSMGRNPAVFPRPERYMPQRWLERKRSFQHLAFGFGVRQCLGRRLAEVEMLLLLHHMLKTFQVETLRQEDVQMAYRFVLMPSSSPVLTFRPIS
Put plainly: Inhibition of rat CYP11B2 expressed in V79 cells assessed as aldosterone level after 3 hrs by HTRF assay in presence of 500 nM 11-deoxycorticosterone. The format is cell-based. The settings on record: v79, 3 h.

Series [11] has as its system Rhesus monkey. Put plainly: Decrease in aldosterone level in rhesus monkey plasma at 0.1 mg/kg, iv by LC/MS method. The series is classed as functional. The settings on record: Macaca mulatta. In a few lines:
(§1)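 Plasma aldosterone and 11-deoxycortisol quantified by LC–MS at time points up to 180 min postdose; AUCs over that period calculated and compared with baseline.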

For series [12], the system named is Rhesus monkey. Description: Decrease in aldosterone level in rhesus monkey plasma at 1 mg/kg, iv by LC/MS method. The note with it: Macaca mulatta. The series is classed as functional. In a few lines: as §1
Series [13] concerns Plasma. Description: Free plasma concentration in rhesus monkey at 0.1 mg/kg, iv measured 90 mins post dose by LC/MS method. The format is ADME, organism-based, Macaca mulatta. The note with it: in vivo, 1.5 h. In outline: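 Anesthetized rhesus monkeys dosed i.v.; plasma drug concentration measured 90 min postdose. Free (unbound) concentration calculated from total plasma level using the free fraction determined in rhesus plasma.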

The nature of series [14]: Inhibition of rhesus monkey CYP11B1. The arrangement: species or system Macaca mulatta.

By bioavailability is commonly meant dose-corrected exposure relative to a reference, in per cent. For orientation: half-life means the time in which the quantity being followed falls by half. The IC50 is the concentration needed to halve the response being measured. By inhibition in vivo is commonly meant the relative decrease from the control value, in per cent.

Where only a bound is given, the exact number is not on record here.

Take `Cc1nnc2n1-c1ccc(-c3cncc([C@](C)(O)C(F)(F)F)c3)cc1CC2`: in series [1], the Ratio IC50 amounted to 69. The CLint scaled in [2] and in series [5] was less than 20 mL/min/kg in each case. The bioavailability turned out to be 87% in series [3] and 100% in series [6]. In [4], this compound gave a PPB of 31%. The same compound returned an AUC in series [7] of 16.26 µM·kg·h/mg. In addition, in series [8], the half-life is 7.8 h. In addition, the values for the IC50 in [9] and in series [14] were 12 nM and 3480 nM, respectively. Besides, in series [10], the “inhibition (INH)” value is on record as “Active”. Further, the inhibition in vivo at 0.1 mg/kg in series [11] amounted to 48%. In series [12], the inhibition in vivo at 1 mg/kg is 98%. In addition, the “Cp(f)” value in series [13] was determined as 19 nM.

Values taken from ChEMBL document CHEMBL3621164, “Discovery of Triazole CYP11B2 Inhibitors with in Vivo Activity in Rhesus Monkeys” (ACS Med Chem Lett, 2015).
